Assay [1] in a line: Inhibition of Pseudomonas aeruginosa PA3774 using Boc-Lys(trifluoroacetyl)-AMC as substrate preincubated for 30 mins followed by substrate addition measured after 60 mins by trypsin-based fluorescence assay.
A short description of assay [2]: Inhibition of Bordetella HDAH using Boc-Lys(trifluoroacetyl)-AMC as substrate preincubated for 30 mins followed by substrate addition measured after 60 mins by trypsin-based fluorescence assay. The gist of the method: (§1)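 Bacterial HDAH activity was measured by a fluorogenic assay in which the deacetylated substrate is converted to fluorescent dye by trypsin. Ki was calculated via Cheng-Prusoff from IC50 values, which were fitted to dose-response curves spanning 10 ligand concentrations.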

The target in assay [3] is Histone deacetylase 1 (Homo sapiens, UniProt Q13547). Nature of the assay: Inhibition of human HDAC1 using Boc-Lys(Ac)-AMC as substrate preincubated for 30 mins followed by substrate addition measured after 60 mins by trypsin-based fluorescence assay. A digest of the protocol: (§2)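 Fluorogenic deacetylase assay with Boc-Lys(Ac)-AMC substrate. After a 30 min incubation, trypsin was added to convert the deacetylated substrate to the fluorescent dye.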
Histone deacetylase 1, sequence (Q13547 whole entry): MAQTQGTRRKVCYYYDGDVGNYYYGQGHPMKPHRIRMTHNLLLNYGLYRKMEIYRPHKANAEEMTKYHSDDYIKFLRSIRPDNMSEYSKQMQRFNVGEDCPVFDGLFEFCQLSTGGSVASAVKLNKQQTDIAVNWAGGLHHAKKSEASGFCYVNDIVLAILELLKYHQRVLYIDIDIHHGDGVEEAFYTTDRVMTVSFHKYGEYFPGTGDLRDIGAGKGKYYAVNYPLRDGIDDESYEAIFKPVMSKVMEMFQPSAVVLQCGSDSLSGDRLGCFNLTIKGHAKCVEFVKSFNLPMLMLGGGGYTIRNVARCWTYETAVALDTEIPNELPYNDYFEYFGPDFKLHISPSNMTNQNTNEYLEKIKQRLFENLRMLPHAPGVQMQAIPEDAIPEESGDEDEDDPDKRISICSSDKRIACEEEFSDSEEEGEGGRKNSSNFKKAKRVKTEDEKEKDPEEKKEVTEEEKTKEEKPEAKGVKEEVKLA

For assay [4], the target named is T1, Histone deacetylase 8 (Homo sapiens, UniProt Q9BY41).
T1 sequence (Q9BY41 whole entry): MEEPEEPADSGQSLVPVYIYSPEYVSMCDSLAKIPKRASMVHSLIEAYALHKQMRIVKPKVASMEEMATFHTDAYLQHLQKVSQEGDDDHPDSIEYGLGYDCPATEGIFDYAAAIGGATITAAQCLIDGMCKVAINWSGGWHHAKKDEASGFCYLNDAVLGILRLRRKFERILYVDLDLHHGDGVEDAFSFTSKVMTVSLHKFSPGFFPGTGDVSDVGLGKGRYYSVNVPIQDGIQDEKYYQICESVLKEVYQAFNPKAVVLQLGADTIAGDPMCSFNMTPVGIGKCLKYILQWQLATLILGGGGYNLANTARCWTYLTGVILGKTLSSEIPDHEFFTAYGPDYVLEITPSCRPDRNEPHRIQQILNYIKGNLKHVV
Nature of the assay: Inhibition of human HDAC8 using Boc-Lys(trifluoroacetyl)-AMC as substrate preincubated for 30 mins followed by substrate addition measured after 60 mins by trypsin-based fluorescence assay. A digest of the protocol:
(§3)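 Boc-Lys(trifluoroacetyl)-AMC served as substrate in a fluorogenic activity assay. Trypsin was added after a 30 min incubation to release the fluorescent dye from the deacetylated product. IC50 values came from 10-point ligand dose-response curves and were converted to Ki by the Cheng-Prusoff relation.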

Assay [5] deals with Histone deacetylase 5 (Homo sapiens, UniProt Q9UQL6). The assay is described as follows: Inhibition of human HDAC5 using Boc-Lys(trifluoroacetyl)-AMC as substrate preincubated for 30 mins followed by substrate addition measured after 60 mins by trypsin-based fluorescence assay.
Histone deacetylase 5, sequence (Q9UQL6 whole entry): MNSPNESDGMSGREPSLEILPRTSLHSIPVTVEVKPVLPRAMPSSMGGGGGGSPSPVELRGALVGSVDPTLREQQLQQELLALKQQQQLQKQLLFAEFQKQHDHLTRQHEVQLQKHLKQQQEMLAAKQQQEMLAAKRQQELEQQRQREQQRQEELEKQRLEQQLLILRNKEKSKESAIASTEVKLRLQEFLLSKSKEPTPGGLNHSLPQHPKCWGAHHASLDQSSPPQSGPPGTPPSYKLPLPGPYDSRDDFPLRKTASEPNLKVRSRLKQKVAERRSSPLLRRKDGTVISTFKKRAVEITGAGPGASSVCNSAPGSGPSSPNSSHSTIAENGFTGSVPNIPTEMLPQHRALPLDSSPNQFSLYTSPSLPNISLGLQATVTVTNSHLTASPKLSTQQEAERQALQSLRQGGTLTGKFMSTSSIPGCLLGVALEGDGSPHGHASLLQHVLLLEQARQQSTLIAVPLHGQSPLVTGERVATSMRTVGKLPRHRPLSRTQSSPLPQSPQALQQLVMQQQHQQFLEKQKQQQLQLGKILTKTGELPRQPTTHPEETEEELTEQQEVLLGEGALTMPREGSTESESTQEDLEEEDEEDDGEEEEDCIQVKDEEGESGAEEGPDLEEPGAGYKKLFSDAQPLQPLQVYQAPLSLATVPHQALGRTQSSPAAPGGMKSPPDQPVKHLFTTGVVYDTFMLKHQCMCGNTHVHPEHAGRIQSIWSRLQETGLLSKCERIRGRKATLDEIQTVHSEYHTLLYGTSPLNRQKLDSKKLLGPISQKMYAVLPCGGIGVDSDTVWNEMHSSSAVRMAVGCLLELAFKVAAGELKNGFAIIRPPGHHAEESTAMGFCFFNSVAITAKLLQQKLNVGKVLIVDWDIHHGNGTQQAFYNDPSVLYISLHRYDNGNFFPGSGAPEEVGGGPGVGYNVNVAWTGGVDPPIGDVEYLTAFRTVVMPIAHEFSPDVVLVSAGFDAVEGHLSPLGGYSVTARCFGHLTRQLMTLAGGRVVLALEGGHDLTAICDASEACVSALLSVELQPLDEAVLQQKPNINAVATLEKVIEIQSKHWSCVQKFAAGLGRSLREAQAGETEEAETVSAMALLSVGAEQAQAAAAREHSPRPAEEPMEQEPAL
A short description of assay [6]: Inhibition of Pseudomonas aeruginosa PA1409 using Boc-Lys(trifluoroacetyl)-AMC as substrate preincubated for 30 mins followed by substrate addition measured after 60 mins by trypsin-based fluorescence assay.
Assay [7] has as its target T2, Protein deacetylase HDAC6 (Homo sapiens, UniProt Q9UBN7).
T2 sequence (Q9UBN7 whole entry): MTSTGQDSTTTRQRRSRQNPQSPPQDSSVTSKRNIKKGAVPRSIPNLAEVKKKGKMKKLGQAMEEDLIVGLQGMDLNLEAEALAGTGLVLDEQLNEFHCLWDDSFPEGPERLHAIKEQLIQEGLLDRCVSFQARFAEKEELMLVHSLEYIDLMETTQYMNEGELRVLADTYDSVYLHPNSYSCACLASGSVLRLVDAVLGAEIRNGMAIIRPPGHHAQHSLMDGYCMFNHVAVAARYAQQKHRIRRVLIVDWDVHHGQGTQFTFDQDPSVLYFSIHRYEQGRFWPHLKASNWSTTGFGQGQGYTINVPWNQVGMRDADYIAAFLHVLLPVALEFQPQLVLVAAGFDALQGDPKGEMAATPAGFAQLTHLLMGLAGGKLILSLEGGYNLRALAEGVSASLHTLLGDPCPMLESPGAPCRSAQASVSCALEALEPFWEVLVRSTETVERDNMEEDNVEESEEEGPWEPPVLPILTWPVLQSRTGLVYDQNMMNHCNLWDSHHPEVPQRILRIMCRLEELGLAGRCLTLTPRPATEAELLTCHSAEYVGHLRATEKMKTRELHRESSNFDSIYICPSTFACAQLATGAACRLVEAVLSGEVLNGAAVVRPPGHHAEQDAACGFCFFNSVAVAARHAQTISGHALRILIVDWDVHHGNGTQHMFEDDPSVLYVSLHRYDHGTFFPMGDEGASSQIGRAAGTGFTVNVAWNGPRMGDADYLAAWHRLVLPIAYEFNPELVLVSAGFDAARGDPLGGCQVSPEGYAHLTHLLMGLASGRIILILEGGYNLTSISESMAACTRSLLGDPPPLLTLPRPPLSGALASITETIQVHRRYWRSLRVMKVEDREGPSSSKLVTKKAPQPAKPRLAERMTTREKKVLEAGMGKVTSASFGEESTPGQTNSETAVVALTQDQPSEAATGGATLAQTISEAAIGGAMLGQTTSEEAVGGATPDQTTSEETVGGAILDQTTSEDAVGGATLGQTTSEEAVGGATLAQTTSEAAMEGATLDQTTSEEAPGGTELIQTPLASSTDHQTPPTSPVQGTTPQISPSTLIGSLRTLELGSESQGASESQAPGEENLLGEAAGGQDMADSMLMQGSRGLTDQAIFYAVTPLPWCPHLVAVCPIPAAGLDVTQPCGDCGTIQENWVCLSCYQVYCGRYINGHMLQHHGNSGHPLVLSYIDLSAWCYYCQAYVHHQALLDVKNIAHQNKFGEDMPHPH
The assay is described as follows: Inhibition of human HDAC6 using Boc-Lys(Ac)-AMC as substrate preincubated for 30 mins followed by substrate addition measured after 60 mins by trypsin-based fluorescence assay. A digest of the protocol:
as §2

The nature of assay [8]: Inhibition of Alcaligenes HDAH using Boc-Lys(trifluoroacetyl)-AMC as substrate preincubated for 30 mins followed by substrate addition measured after 60 mins by trypsin-based fluorescence assay. The gist of the method:
as §1

Assay [9] is described as follows: Inhibition of Pseudomonas aeruginosa PA0321 using Boc-Lys(trifluoroacetyl)-AMC as substrate preincubated for 30 mins followed by substrate addition measured after 60 mins by trypsin-based fluorescence assay.
Assay [10] addresses T3, Histone deacetylase 7 (Homo sapiens, UniProt Q8WUI4).
T3 sequence (Q8WUI4 whole entry): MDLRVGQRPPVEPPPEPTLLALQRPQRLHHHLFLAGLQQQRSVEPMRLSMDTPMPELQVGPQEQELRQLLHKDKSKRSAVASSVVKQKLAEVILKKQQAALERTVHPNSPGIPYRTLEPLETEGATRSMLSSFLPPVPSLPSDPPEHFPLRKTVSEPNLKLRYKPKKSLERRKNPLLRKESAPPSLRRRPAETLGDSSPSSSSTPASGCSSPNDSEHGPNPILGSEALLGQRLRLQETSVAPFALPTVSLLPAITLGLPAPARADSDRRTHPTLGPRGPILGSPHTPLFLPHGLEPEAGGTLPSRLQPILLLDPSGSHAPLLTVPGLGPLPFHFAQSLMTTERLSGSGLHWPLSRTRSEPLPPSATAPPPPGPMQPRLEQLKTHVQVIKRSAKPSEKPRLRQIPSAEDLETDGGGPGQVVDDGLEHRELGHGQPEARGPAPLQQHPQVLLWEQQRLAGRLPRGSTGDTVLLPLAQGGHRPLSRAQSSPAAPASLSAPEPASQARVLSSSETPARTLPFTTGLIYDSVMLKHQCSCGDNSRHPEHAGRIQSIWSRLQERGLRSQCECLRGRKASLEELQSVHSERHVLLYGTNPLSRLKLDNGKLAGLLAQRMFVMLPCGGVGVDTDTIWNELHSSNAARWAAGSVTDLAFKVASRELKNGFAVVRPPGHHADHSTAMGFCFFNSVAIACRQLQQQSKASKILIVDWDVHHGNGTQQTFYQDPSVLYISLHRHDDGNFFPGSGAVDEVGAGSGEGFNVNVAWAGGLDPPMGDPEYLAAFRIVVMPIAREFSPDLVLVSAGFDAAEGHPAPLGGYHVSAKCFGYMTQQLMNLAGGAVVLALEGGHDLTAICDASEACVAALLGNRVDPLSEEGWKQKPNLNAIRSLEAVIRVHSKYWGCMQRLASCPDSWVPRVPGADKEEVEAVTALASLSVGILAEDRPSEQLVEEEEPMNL
Nature of the assay: Inhibition of human HDAC7 using Boc-Lys(trifluoroacetyl)-AMC as substrate preincubated for 30 mins followed by substrate addition measured after 60 mins by trypsin-based fluorescence assay. The gist of the method:
as §3

Assay [11] has as its target Histone deacetylase 4 (Homo sapiens, UniProt P56524). Nature of the assay: Inhibition of human HDAC4 using Boc-Lys(trifluoroacetyl)-AMC as substrate preincubated for 30 mins followed by substrate addition measured after 60 mins by trypsin-based fluorescence assay.

Histone deacetylase 4, sequence (P56524 whole entry): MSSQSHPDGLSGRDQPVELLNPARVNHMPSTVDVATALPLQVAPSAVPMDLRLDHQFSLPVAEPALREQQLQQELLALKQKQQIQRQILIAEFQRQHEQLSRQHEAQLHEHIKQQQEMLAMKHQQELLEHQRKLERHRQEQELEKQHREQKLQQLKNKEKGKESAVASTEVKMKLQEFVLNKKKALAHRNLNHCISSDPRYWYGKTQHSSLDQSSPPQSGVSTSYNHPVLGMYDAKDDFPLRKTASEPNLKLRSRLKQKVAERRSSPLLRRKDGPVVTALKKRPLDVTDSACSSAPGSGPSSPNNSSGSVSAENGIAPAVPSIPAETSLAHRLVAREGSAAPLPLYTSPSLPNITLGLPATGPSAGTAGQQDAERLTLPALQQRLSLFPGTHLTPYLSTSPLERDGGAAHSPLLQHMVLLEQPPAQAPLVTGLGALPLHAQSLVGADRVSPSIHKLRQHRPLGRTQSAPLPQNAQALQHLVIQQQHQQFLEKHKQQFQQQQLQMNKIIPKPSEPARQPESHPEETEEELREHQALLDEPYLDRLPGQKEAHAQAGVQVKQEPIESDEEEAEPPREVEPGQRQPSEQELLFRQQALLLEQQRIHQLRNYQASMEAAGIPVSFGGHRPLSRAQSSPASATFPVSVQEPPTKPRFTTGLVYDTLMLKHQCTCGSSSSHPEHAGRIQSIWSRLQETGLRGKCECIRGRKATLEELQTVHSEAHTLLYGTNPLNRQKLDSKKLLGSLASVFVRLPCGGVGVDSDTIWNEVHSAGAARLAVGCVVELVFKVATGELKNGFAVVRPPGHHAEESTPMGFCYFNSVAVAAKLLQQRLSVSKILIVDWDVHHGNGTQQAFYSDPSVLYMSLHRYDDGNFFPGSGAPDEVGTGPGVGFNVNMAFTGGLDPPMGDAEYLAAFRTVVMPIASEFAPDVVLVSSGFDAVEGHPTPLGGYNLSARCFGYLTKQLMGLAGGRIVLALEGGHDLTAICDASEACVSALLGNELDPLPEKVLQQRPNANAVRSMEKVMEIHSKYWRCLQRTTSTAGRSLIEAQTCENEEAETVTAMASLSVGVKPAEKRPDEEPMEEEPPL

Take `O=C(NO)C(F)(F)C(F)(F)C(F)(F)C(F)(F)C(F)(F)C(F)(F)C(=O)Nc1ccc(F)cc1`: the Ki in assay [1] is 0.46 µM; in [2], 0.33 µM; in [3] it was > 50 µM; in assay [4] it was > 50 µM; in assay [5], > 50 µM; in assay [6], > 50 µM. The Ki in assay [7] was > 50 µM; in assay [8], 0.33 µM; in assay [9], 0.49 µM; in assay [10], > 50 µM; in [11], > 50 µM.

On to `CN(C)c1ccc(NC(=O)C(F)(F)C(F)(F)C(F)(F)C(F)(F)C(F)(F)C(F)(F)C(=O)NO)cc1`, for which the Ki in assay [1] is 2.7 µM; in assay [2] it was > 50 µM; in assay [3] it was > 50 µM; in assay [4], > 50 µM; in [5] it was > 50 µM; in assay [6], > 50 µM. The Ki in [7], in [8], in [9], in assay [10] and in assay [11] was > 50 µM in each case.

In the case of `Cc1cccc(NC(=O)C(F)(F)C(F)(F)C(F)(F)C(F)(F)C(F)(F)C(F)(F)C(=O)NO)c1`, the Ki was 0.092 µM in assay [1]; 0.45 µM in assay [2]; > 50 µM in assay [3]; > 50 µM in assay [4]; > 50 µM in assay [5]; 11 µM in [6]. For the same molecule, the Ki in assay [7] is > 50 µM; in assay [8], 0.45 µM; in assay [9], 0.27 µM; in [10] it was > 50 µM; in [11] it was > 50 µM.

Take `COc1ccc(NC(=O)C(F)(F)C(F)(F)C(F)(F)C(F)(F)C(F)(F)C(F)(F)C(=O)NO)cc1`: the Ki is 1.2 µM in assay [1]; 0.18 µM in assay [2]; > 50 µM in assay [3]; > 50 µM in assay [4]; > 50 µM in assay [5]; > 50 µM in assay [6]. The inhibition constant (Ki) in assay [7] is > 50 µM; in [8], 0.18 µM; in assay [9], 0.37 µM; in assay [10], > 50 µM; in assay [11], > 50 µM.

Regarding `Cc1ccc(NC(=O)C(F)(F)C(F)(F)C(F)(F)C(F)(F)C(F)(F)C(F)(F)C(=O)NO)cc1C`, the Ki was 0.1 µM in [1]; 0.11 µM in assay [2]; 7 µM in assay [3]; 8.4 µM in assay [4]; > 50 µM in assay [5]; 5.8 µM in assay [6]. Besides, the Ki in assay [7] is 20 µM; in [8] it was 0.11 µM; in [9], 1.6 µM; in assay [10], 2.5 µM; in [11] it was > 50 µM.

`O=C(NO)C(F)(F)C(F)(F)C(F)(F)C(F)(F)C(F)(F)C(F)(F)C(=O)Nc1cccc(Cl)c1`: the inhibition constant Ki was 0.046 µM in [1]; 0.17 µM in assay [2]; > 50 µM in assay [3]; > 50 µM in assay [4]; > 50 µM in assay [5]; 11 µM in assay [6]. Besides, the Ki in [7] was > 50 µM; in assay [8], 0.17 µM; in assay [9], 0.073 µM; in assay [10], > 50 µM; in assay [11] it was > 50 µM.

For the molecule `O=C(NO)C(F)(F)C(F)(F)C(F)(F)C(F)(F)C(F)(F)C(F)(F)C(=O)Nc1ccccc1Cl`, the Ki in [1] was 0.16 µM; in assay [2], 0.24 µM; in assay [3] it was > 50 µM; in [4] it was > 50 µM; in assay [5], > 50 µM; in assay [6], > 50 µM. The Ki was > 50 µM in assay [7]; 0.24 µM in assay [8]; 0.8 µM in assay [9]; > 50 µM in assay [10]; > 50 µM in [11].

On to `Cc1ccccc1NC(=O)C(F)(F)C(F)(F)C(F)(F)C(F)(F)C(F)(F)C(F)(F)C(=O)NO`, for which the Ki in assay [1] is 0.16 µM; in assay [2], 0.62 µM; in assay [3], > 50 µM; in [4] it was > 50 µM; in assay [5], > 50 µM; in assay [6], > 50 µM. Also, the inhibition constant Ki was > 50 µM in [7]; 0.62 µM in assay [8]; 84 µM in assay [9]; > 50 µM in assay [10]; > 50 µM in assay [11].

For orientation: Ki means the equilibrium dissociation constant of an inhibitor or competing ligand from its target. Lower therefore signals tighter binding.

The values are drawn from ChEMBL document CHEMBL4004881, “Perfluorinated hydroxamic acids are potent and selective inhibitors of HDAC-like enzymes from Pseudomonas aeruginosa” (Bioorg Med Chem Lett, 2017).
